High-throughput results: PubChem BioAssay, several laboratories
DTT redox prof – compounds producing H2O2 with reducing agent – biochemical, NIH compound library profiling, artefact control for MLSCN library redox annotation, primary screen | activation, % at 10 µM | DTT-dependent redox cycling H2O2, phenol red/HRP absorbance; 100% = 100 µM peroxide control, 0% = buffer | hit rate 0.03% among 200,000;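 active = activation of at least 50% relative to the plate's high and low controls in the primary single-dose screen; inactive = activation below 50%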;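 note: compound incubated with DTT at 0.8 mM final as the reducing agent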
PMI act satM6P – PMI (human) activation, high substrate; coupled PMI enzyme assay, resazurin fluorescence, 20 min; hits give high values; 1 = untreated enzyme, 0 = substrate-free blank; activation factor at 20 µM; hit rate 0.34% among 190,000; AID 1216; P34949;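 active = activation factor of 2 or more at 20 µM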
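Material: human phosphomannose isomerase with PGI, G6PDH, diaphorase coupling enzymes. Quantity: 15 ng/mL PMI. Medium: HEPES pH 7.4 buffer with MgCl2 and Tween-20. Reagent: Near-saturating mannose-6-phosphate, 1.0 mM. Compound: 20 µM single dose. Times: enzyme reaction with compound 20 min at room temperature. Detection: resorufin fluorescence at Ex 544/Em 590 nm.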
PMI act – increases human mannose-6-phosphate isomerase activity. P34949. purified human PMI, coupled resazurin fluorescence, 20 min; hits give high values; 1 = vehicle control, 0 substrate-free wells. activation factor at 20 µM. hit rate 0.005% among 190,000. AID 1214;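 active = activation factor of 2 or more at 20 µM, relative to plate controls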
G6PDH counter-1 – inhibits Leuconostoc G6PDH, flagging false hits in G6PDH-based assays; Purified L. mesenteroides G6PDH, diaphorase/resazurin coupled fluorescence, 45 min; inhibition, % at 5 µM; hit rate 0.12% among 200,000; AID 1020; in the data active = inhibition above about 50%
p97 inhibitor – human p97 ATPase inhibition. P55072. recombinant p97 ATPase, Kinase-Glo ATP luminescence, 3 h. inhibition, % at 8 µM. hit rate 0.42% among 220,000; in the data active = inhibition above about 15%
Target sequence (P55072 whole entry, looked up): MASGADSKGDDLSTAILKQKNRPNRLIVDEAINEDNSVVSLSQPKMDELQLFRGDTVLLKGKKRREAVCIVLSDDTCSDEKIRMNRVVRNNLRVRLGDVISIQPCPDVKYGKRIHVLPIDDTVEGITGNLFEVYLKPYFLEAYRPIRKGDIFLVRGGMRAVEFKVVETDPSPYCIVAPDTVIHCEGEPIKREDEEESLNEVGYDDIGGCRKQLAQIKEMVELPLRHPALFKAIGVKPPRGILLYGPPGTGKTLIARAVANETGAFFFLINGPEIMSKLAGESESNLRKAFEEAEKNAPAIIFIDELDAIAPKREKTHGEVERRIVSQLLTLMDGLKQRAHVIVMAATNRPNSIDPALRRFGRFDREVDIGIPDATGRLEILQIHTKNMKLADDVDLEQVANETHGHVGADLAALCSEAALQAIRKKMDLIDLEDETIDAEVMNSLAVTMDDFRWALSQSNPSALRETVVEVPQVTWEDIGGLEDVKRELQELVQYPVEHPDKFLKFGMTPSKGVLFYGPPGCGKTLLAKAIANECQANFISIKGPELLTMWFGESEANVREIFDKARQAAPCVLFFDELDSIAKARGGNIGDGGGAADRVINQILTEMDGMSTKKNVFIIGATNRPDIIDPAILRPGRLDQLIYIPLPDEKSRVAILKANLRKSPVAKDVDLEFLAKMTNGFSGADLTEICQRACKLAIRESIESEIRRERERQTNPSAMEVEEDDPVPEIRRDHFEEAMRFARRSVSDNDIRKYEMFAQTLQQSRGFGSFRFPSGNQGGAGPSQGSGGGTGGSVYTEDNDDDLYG
Tb hexokinase – T. brucei hexokinase 1 inhibition. recombinant TbHK1, G6PDH-coupled NADH A340. hit rate 0.11% among 220,000. inhibition, % at 10 µM;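 active = inhibition of 50% or more in the single-dose primary screen; inactive = inhibition below 50%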
DTT redox conf – generates H2O2 by DTT-dependent redox cycling, confirmed in dose response | EC50, µM | shares compounds with DTT redox prof | phenol red-HRP absorbance | hit rate 40% among 60;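 active = EC50 under a set limit for hydrogen peroxide production with the reducing agent DTT present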
G6PDH counter-2 – inhibits Leuconostoc G6PDH, counter-screen for TbHK1 inhibitors. hit rate 7% among 210. AID 2516. shares compounds with Tb hexokinase. inhibition, % at 10 µM. purified G6PDH, NADH absorbance, 1 h;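 active = at least 50% inhibition in the glucose-6-phosphate dehydrogenase coupled counterscreen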
TbHK1 confirm – confirmation of Trypanosoma brucei hexokinase 1 inhibitors; recombinant TbHK1, G6PDH-coupled NADH A340 absorbance; AID 2560; shares compounds with Tb hexokinase; inhibition, % at 10 µM; hit rate 10% among 210;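 active = inhibition of at least 50% in both of the two screening runs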
p97 confirm – confirmation of human p97 ATPase inhibitors | shares compounds with p97 inhibitor | recombinant p97 ATPase, Kinase-Glo ATP luminescence | inhibition, % at 8 µM | hit rate 44% among 760;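 active = percent inhibition of p97 ATPase above a set limit, the primary screen's mean plus 3 SD, cut at about 15% in these data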
Of the large screens only hits and unclear results are named; the others gave an inactive call (follow-up assays come after a bar, where shown). Most compounds without a hit are left out; they make up all but 0.91% or so of the library.

Cc1ccc2c(c1)nc(NCCO)n2C	none
O=[N+]([O-])c1ccccc1-c1ccc(/C=N/n2cnnc2)o1	none
Cc1ccc(Cn2c(-n3nc(C)cc3C)nc3c2c(=O)[nH]c(=O)n3C)cc1	Tb hexokinase 56 | G6PDH counter-2 inactive | TbHK1 confirm inactive
O=c1[nH]c2ccccc2nc1C(Nc1ccccc1)c1ccccc1 (stereo not given)	none (no result: DTT redox prof, PMI act satM6P, PMI act, G6PDH counter-1)
Cc1ccc2c(c1)/C(=N/N1C(=O)c3ccccc3C1=O)C(=O)N2	none
COc1ccc(-c2nc(C3CCCCC3)no2)cc1OC	Tb hexokinase 64 | G6PDH counter-2 inactive | TbHK1 confirm inactive
CCOc1ccc(N2CC(=O)N/C2=N\c2nc(C)cc(C)n2)cc1	Tb hexokinase 69 | G6PDH counter-2 inactive | TbHK1 confirm inactive
O=C(CSc1nnc(COc2ccccc2)o1)NCCc1ccccc1	Tb hexokinase 73 | G6PDH counter-2 inactive | TbHK1 confirm inactive
COc1ccc2nc(N3C(=O)/C(=C/c4ccc(Cl)cc4)NC3=S)sc2c1	Tb hexokinase 50 | G6PDH counter-2 inactive | TbHK1 confirm inactive
COC(=O)C1(S(=O)(=O)c2ccc(C)cc2)CCOCC1	Tb hexokinase 62 | G6PDH counter-2 inactive | TbHK1 confirm inactive
COc1ccccc1Nc1ncnc2nc[nH]c12	none
CN(Cc1cc([N+](=O)[O-])c2cccnc2c1O)C1CCCCC1	none
O=C1COc2ccc(C(=O)COC(=O)CNC(=O)c3ccco3)cc2N1	none
CC(=O)Nc1nc2ccccc2n1Cc1ccccc1Cl	none (no result: DTT redox prof, PMI act satM6P, PMI act, G6PDH counter-1)
Cc1cc2oc(=O)cc(CN3CCOCC3)c2cc1C	none
CCCNC(=O)COC(=O)/C=C/c1cccc(F)c1	none
Cc1ccccc1C(=O)N[C@H](C(=O)OCC(=O)c1ccc[nH]1)C(C)C	none
COc1ccc(C2CC(c3ccc4ccccc4c3OC(C)=O)=NN2C(C)=O)cc1 (stereo not given)	none (no result: DTT redox prof, PMI act satM6P, PMI act, G6PDH counter-1)
Cn1c(=O)[nH]c(=O)c2c1nc(N1CCCCC1)n2CCOc1ccccc1	Tb hexokinase 55 | G6PDH counter-2 inactive | TbHK1 confirm inactive
CC(=O)Nc1nc2ccccc2n1CCOc1ccccc1Cl	Tb hexokinase 52 | G6PDH counter-2 inactive | TbHK1 confirm inactive
COc1ccc(CC/C(=N\O)C2(O)CCCCC2)cc1	Tb hexokinase 74 | G6PDH counter-2 inactive | TbHK1 confirm inactive
COc1ccc(C(=O)NNS(=O)(=O)c2ccccc2)cc1	none
O=C(/C=C/c1ccc(Cl)c(Cl)c1)NC1=NCCS1	none
C/C(=C/CCC(C)[C@H]1CC[C@@]2(C)C3=C(CC[C@]12C)[C@@]1(C)CCC(=O)C(C)(C)[C@@H]1CC3)C(=O)O (stereo not given in full)	Tb hexokinase 67 | G6PDH counter-2 inactive | TbHK1 confirm 86
CC(C)C(=O)c1ccc(O)c(O)c1	none (no result: DTT redox prof, PMI act satM6P, PMI act, G6PDH counter-1)
CCOc1ccc(NC(N)=O)cc1	Tb hexokinase 60 | G6PDH counter-2 inactive | TbHK1 confirm inactive
CCCCn1nc2cc(C(=O)NCc3ccccc3)ccc2c1OCC	none
O=C1CCCC(O)=C1C=NCc1ccccc1	none
O=C(O)c1ccc(NC2=C/C(=N/S(=O)(=O)c3ccccc3)c3ccccc3C2=O)cc1	DTT redox prof 149, p97 inhibitor 18 | DTT redox conf 2.7 | p97 confirm 23
CCN1/C(=C/C=C/c2oc3ccc4ccccc4c3[n+]2CC)Oc2ccc3ccccc3c21	Tb hexokinase 100 | G6PDH counter-2 132 | TbHK1 confirm 85
NC(=O)C1CCN(C2CC(=O)N(c3cccc(F)c3)C2=O)CC1 (stereo not given)	Tb hexokinase 61 | G6PDH counter-2 inactive | TbHK1 confirm inactive
CCOC(=O)c1c(C)c(C(=O)NCc2cccnc2)c(C)n1C	Tb hexokinase 63 | G6PDH counter-2 inactive | TbHK1 confirm inactive
Cn1nc(-c2ccc(Cl)cc2)nc2c(=O)n(C)c(=O)nc1-2	DTT redox prof 170, G6PDH counter-1 61, p97 inhibitor 38, Tb hexokinase 79 | DTT redox conf 0.89 | G6PDH counter-2 66 | TbHK1 confirm 57 | p97 confirm 41
Cc1cc(C)nc(/N=C2\NC(=O)CC(C(=O)O)N2c2ccc(Oc3ccccc3)cc2)n1 (stereo not given)	none
COc1ccc(S(=O)(=O)NNC(=O)C(=O)NNc2ccccn2)cc1	Tb hexokinase 53 (no result: DTT redox prof, PMI act satM6P, PMI act, G6PDH counter-1) | G6PDH counter-2 inactive | TbHK1 confirm inactive
N#CC1=C(N)NC(=S)C(C(N)=O)C1c1ccc(Cl)cc1Cl (stereo not given)	none
Cc1oc2c(c1C(=O)c1ccccc1)C(=O)C(=O)c1ccccc1-2	DTT redox prof 374, G6PDH counter-1 60, p97 inhibitor 31 | DTT redox conf inactive | p97 confirm 29
CN(C)c1nc(N)c2ncc(=S)[nH]c2n1	none
CCC(C)Sc1nc2c(c(=O)[nH]c(=O)n2C)n1C (stereo not given)	Tb hexokinase 50 | G6PDH counter-2 inactive | TbHK1 confirm inactive
COc1ccc(CNC(=O)CC2Sc3ccccc3NC2=O)cc1 (stereo not given)	none
CCCCCCn1c(N2CCN(c3cccc(Cl)c3)CC2)nc2c1c(=O)[nH]c(=O)n2C	Tb hexokinase 59 | G6PDH counter-2 inactive | TbHK1 confirm inactive
CCOC(=O)c1ccc(N=NN(C)C)cc1	none (no result: DTT redox prof, PMI act satM6P, PMI act, G6PDH counter-1)
COc1cc(/C=N/N=C2/C(=O)Nc3ccccc32)ccc1O	none
CCC(C)COC(=O)C(C#N)c1nc2ccccc2nc1N1CCCCC1 (stereo not given)	Tb hexokinase 56 | G6PDH counter-2 inactive | TbHK1 confirm inactive
CC(C)(C)S(=O)(=O)c1ccc(S(=O)(=O)C(C)(C)C)s1	none
Cc1ccc(-n2c3nc(=O)[nH]c(=O)c-3cc3c(C)nn(-c4ccccc4)c32)c(C)c1	none
O=C(N/N=C/c1c[nH]c2ccccc12)c1cc(-c2ccccc2)n[nH]1	none
